Measurements taken from ChEMBL document CHEMBL1944514, “Fluorescence detection of single nucleotide polymorphisms using nucleic acid probe containing tricyclic base-linked acyclonucleoside” (Bioorg Med Chem Lett, 2012).
Active and inactive are the calls of the source. The calls are words filed in the database; no cut-off is given here.

Key:
Format in all cases: nucleic-acid assay
Nucleic Acid [1] = assay: Binding affinity to 3'-r(CUUCCAGUUACAUAGAGA)-5' RNA assessed as change in melting temperature by spectrophotometry
Nucleic Acid [2] = assay: Binding affinity to 3'-r(CUUCCAGUUGCAUAGAGA)-5' RNA assessed as change in melting temperature by spectrophotometry
Nucleic Acid [3] = assay: Binding affinity to 3'-r(CUUCCAGUUCCAUAGAGA)-5' RNA assessed as change in melting temperature by spectrophotometry
Nucleic Acid [4] = assay: Binding affinity to 3'-r(CUUCCAGUUUCAUAGAGA)-5' RNA assessed as change in melting temperature by spectrophotometry
Nucleic Acid [5] = assay: Binding affinity to 3'-r(CUUCCAGUUACAUAGAGA)-5' RNA assessed as fluorescence quenching by spectrophotometry
Nucleic Acid [6] = assay: Binding affinity to 3'-r(CUUCCAGUUGCAUAGAGA)-5' RNA assessed as fluorescence quenching by spectrophotometry
Nucleic Acid [7] = assay: Binding affinity to 3'-r(CUUCCAGUUCCAUAGAGA)-5' RNA assessed as fluorescence quenching by spectrophotometry
Nucleic Acid [8] = assay: Binding affinity to 3'-r(CUUCCAGUUUCAUAGAGA)-5' RNA assessed as fluorescence quenching by spectrophotometry
Nucleic Acid [9] = assay: Binding affinity to 3'-r(CUUCCAGUUACAUAGAGA)-5' RNA assessed as fluorescence quenching measured post UV-irradiation by visual analysis
Outline: (§1)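 Solutions of the N-containing probe/RNA target duplex in Tm buffer were irradiated with a handheld UV lamp at 254, 302 or 365 nm. The emitted colour was judged by eye from photographs.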

Nucleic Acid [10] = assay: Binding affinity to 3'-r(CUUCCAGUUUCAUAGAGA)-5' RNA assessed as fluorescence quenching measured post UV-irradiation by visual analysis; outline: as §1

ΔTm (Nucleic Acid [1]) [°C]	ΔTm (Nucleic Acid [2]) [°C]	ΔTm (Nucleic Acid [3]) [°C]	Activity (Nucleic Acid [4])	Activity (Nucleic Acid [5])	Activity (Nucleic Acid [6])	Activity (Nucleic Acid [7])	Activity (Nucleic Acid [8])	Activity (Nucleic Acid [3])	ΔTm (Nucleic Acid [4]) [°C]	Activity (Nucleic Acid [2])	Activity (Nucleic Acid [1])	Activity (Nucleic Acid [9])	Activity (Nucleic Acid [10])	Compound
–	-1.9	-3.5	–	inactive	inactive	Active	Active	–	-1.8	–	inactive	–	–	Cc1cn([C@H]2C[C@H](OP(=O)(O)OC[C@H]3O[C@@H](n4ccc(N)nc4=O)C[C@@H]3OP(=O)(O)OC[C@H]3O[C@@H](n4cnc5c(N)ncnc54)C[C@@H]3OP(=O)(O)OC[C@H]3O[C@@H](n4cnc5c(N)ncnc54)C[C@@H]3OP(=O)(O)OC[C@H](Cn3cnc4cc5c(N)nc(N)nc5nc43)OP(=O)(O)OC[C@H]3O[C@@H](n4cc(C)c(=O)[nH]c4=O)C[C@@H]3OP(=O)(O)OC[C@H]3O[C@@H](n4cnc5c(=O)[nH]c(N)nc54)C[C@@H]3OP(=O)(O)CC[C@H]3O[C@@H](n4cc(C)c(=O)[nH]c4=O)C[C@@H]3OP(=O)(O)OC[C@H]3O[C@@H](n4cnc5c(N)ncnc54)C[C@@H]3OP(=O)(O)OC[C@H]3O[C@@H](n4cc(C)c(=O)[nH]c4=O)C[C@@H]3OP(=O)(O)OC[C@H]3O[C@@H](n4ccc(N)nc4=O)C[C@@H]3OP(=O)(O)OC[C@H]3O[C@@H](n4cc(C)c(=O)[nH]c4=O)C[C@@H]3OP(=O)(O)OC[C@H]3O[C@@H](n4ccc(N)nc4=O)C[C@@H]3OP(=O)(O)OC[C@H]3O[C@@H](n4cc(C)c(=O)[nH]c4=O)C[C@@H]3O)[C@@H](COP(=O)(O)O[C@H]3C[C@H](n4cnc5c(=O)[nH]c(N)nc54)O[C@@H]3COP(=O)(O)O[C@H]3C[C@H](n4cnc5c(=O)[nH]c(N)nc54)O[C@@H]3COP(=O)(O)O[C@H]3C[C@H](n4cnc5c(N)ncnc54)O[C@@H]3COP(=O)(O)O[C@H]3C[C@H](n4cnc5c(N)ncnc54)O[C@@H]3COP(=O)(O)O[C@H]3C[C@H](n4cnc5c(=O)[nH]c(N)nc54)O[C@@H]3CO)O2)c(=O)nc1N
–	-0.9	-0.8	–	inactive	Active	Active	Active	–	1	–	inactive	inactive	Active	Cc1cn([C@H]2C[C@H](OP(=O)(O)OC[C@H]3O[C@@H](n4ccc(N)nc4=O)C[C@@H]3OP(=O)(O)OC[C@H]3O[C@@H](n4cnc5c(N)ncnc54)C[C@@H]3OP(=O)(O)OC[C@H]3O[C@@H](n4cnc5c(N)ncnc54)C[C@@H]3OP(=O)(O)OC[C@H]3O[C@@H](n4cc(C)c(=O)[nH]c4=O)C[C@@H]3OP(=O)(O)OC[C@H](Cn3cnc4cc5c(N)nc(N)nc5nc43)OP(=O)(O)OC[C@H]3O[C@@H](n4cnc5c(=O)[nH]c(N)nc54)C[C@@H]3OP(=O)(O)CC[C@H]3O[C@@H](n4cc(C)c(=O)[nH]c4=O)C[C@@H]3OP(=O)(O)OC[C@H]3O[C@@H](n4cnc5c(N)ncnc54)C[C@@H]3OP(=O)(O)OC[C@H]3O[C@@H](n4cc(C)c(=O)[nH]c4=O)C[C@@H]3OP(=O)(O)OC[C@H]3O[C@@H](n4ccc(N)nc4=O)C[C@@H]3OP(=O)(O)OC[C@H]3O[C@@H](n4cc(C)c(=O)[nH]c4=O)C[C@@H]3OP(=O)(O)OC[C@H]3O[C@@H](n4ccc(N)nc4=O)C[C@@H]3OP(=O)(O)OC[C@H]3O[C@@H](n4cc(C)c(=O)[nH]c4=O)C[C@@H]3O)[C@@H](COP(=O)(O)O[C@H]3C[C@H](n4cnc5c(=O)[nH]c(N)nc54)O[C@@H]3COP(=O)(O)O[C@H]3C[C@H](n4cnc5c(=O)[nH]c(N)nc54)O[C@@H]3COP(=O)(O)O[C@H]3C[C@H](n4cnc5c(N)ncnc54)O[C@@H]3COP(=O)(O)O[C@H]3C[C@H](n4cnc5c(N)ncnc54)O[C@@H]3COP(=O)(O)O[C@H]3C[C@H](n4cnc5c(=O)[nH]c(N)nc54)O[C@@H]3CO)O2)c(=O)nc1N

Continued, compound first:

Compound	ΔTm (Nucleic Acid [1]) [°C]	ΔTm (Nucleic Acid [2]) [°C]	ΔTm (Nucleic Acid [3]) [°C]	Activity (Nucleic Acid [4])	Activity (Nucleic Acid [5])	Activity (Nucleic Acid [6])	Activity (Nucleic Acid [7])	Activity (Nucleic Acid [8])	Activity (Nucleic Acid [3])	ΔTm (Nucleic Acid [4]) [°C]	Activity (Nucleic Acid [2])	Activity (Nucleic Acid [1])	Activity (Nucleic Acid [9])	Activity (Nucleic Acid [10])
Cc1cn([C@H]2C[C@H](OP(=O)(O)OC[C@H]3O[C@@H](n4ccc(N)nc4=O)C[C@@H]3OP(=O)(O)OC[C@H]3O[C@@H](n4cnc5c(N)ncnc54)C[C@@H]3OP(=O)(O)OC[C@H]3O[C@@H](n4cnc5c(N)ncnc54)C[C@@H]3OP(=O)(O)OC[C@H]3O[C@@H](n4cnc5c(N)ncnc54)C[C@@H]3OP(=O)(O)OC[C@H](Cn3cnc4cc5c(N)nc(N)nc5nc43)OP(=O)(O)OC[C@H]3O[C@@H](n4cnc5c(=O)[nH]c(N)nc54)C[C@@H]3OP(=O)(O)CC[C@H]3O[C@@H](n4cc(C)c(=O)[nH]c4=O)C[C@@H]3OP(=O)(O)OC[C@H]3O[C@@H](n4cnc5c(N)ncnc54)C[C@@H]3OP(=O)(O)OC[C@H]3O[C@@H](n4cc(C)c(=O)[nH]c4=O)C[C@@H]3OP(=O)(O)OC[C@H]3O[C@@H](n4ccc(N)nc4=O)C[C@@H]3OP(=O)(O)OC[C@H]3O[C@@H](n4cc(C)c(=O)[nH]c4=O)C[C@@H]3OP(=O)(O)OC[C@H]3O[C@@H](n4ccc(N)nc4=O)C[C@@H]3OP(=O)(O)OC[C@H]3O[C@@H](n4cc(C)c(=O)[nH]c4=O)C[C@@H]3O)[C@@H](COP(=O)(O)O[C@H]3C[C@H](n4cnc5c(=O)[nH]c(N)nc54)O[C@@H]3COP(=O)(O)O[C@H]3C[C@H](n4cnc5c(=O)[nH]c(N)nc54)O[C@@H]3COP(=O)(O)O[C@H]3C[C@H](n4cnc5c(N)ncnc54)O[C@@H]3COP(=O)(O)O[C@H]3C[C@H](n4cnc5c(N)ncnc54)O[C@@H]3COP(=O)(O)O[C@H]3C[C@H](n4cnc5c(=O)[nH]c(N)nc54)O[C@@H]3CO)O2)c(=O)nc1N	-2.3	-2.1	-2	inactive	Active	Active	Active	inactive	–	–	–	–	–	–
Cc1cn([C@H]2C[C@H](OP(=O)(O)OC[C@H]3O[C@@H](n4ccc(N)nc4=O)C[C@@H]3OP(=O)(O)OC[C@H]3O[C@@H](n4cnc5c(N)ncnc54)C[C@@H]3OP(=O)(O)OC[C@H]3O[C@@H](n4cnc5c(N)ncnc54)C[C@@H]3OP(=O)(O)OC[C@H]3O[C@@H](n4cnc5c(=O)[nH]c(N)nc54)C[C@@H]3OP(=O)(O)OC[C@H](Cn3cnc4cc5c(N)nc(N)nc5nc43)OP(=O)(O)OC[C@H]3O[C@@H](n4cnc5c(=O)[nH]c(N)nc54)C[C@@H]3OP(=O)(O)CC[C@H]3O[C@@H](n4cc(C)c(=O)[nH]c4=O)C[C@@H]3OP(=O)(O)OC[C@H]3O[C@@H](n4cnc5c(N)ncnc54)C[C@@H]3OP(=O)(O)OC[C@H]3O[C@@H](n4cc(C)c(=O)[nH]c4=O)C[C@@H]3OP(=O)(O)OC[C@H]3O[C@@H](n4ccc(N)nc4=O)C[C@@H]3OP(=O)(O)OC[C@H]3O[C@@H](n4cc(C)c(=O)[nH]c4=O)C[C@@H]3OP(=O)(O)OC[C@H]3O[C@@H](n4ccc(N)nc4=O)C[C@@H]3OP(=O)(O)OC[C@H]3O[C@@H](n4cc(C)c(=O)[nH]c4=O)C[C@@H]3O)[C@@H](COP(=O)(O)O[C@H]3C[C@H](n4cnc5c(=O)[nH]c(N)nc54)O[C@@H]3COP(=O)(O)O[C@H]3C[C@H](n4cnc5c(=O)[nH]c(N)nc54)O[C@@H]3COP(=O)(O)O[C@H]3C[C@H](n4cnc5c(N)ncnc54)O[C@@H]3COP(=O)(O)O[C@H]3C[C@H](n4cnc5c(N)ncnc54)O[C@@H]3COP(=O)(O)O[C@H]3C[C@H](n4cnc5c(=O)[nH]c(N)nc54)O[C@@H]3CO)O2)c(=O)nc1N	-3.1	-3	–	–	Active	Active	inactive	Active	inactive	-2.9	–	–	–	–
Cc1cn([C@H]2C[C@H](OP(=O)(O)OC[C@H]3O[C@@H](n4ccc(N)nc4=O)C[C@@H]3OP(=O)(O)OC[C@H]3O[C@@H](n4cnc5c(N)ncnc54)C[C@@H]3OP(=O)(O)OC[C@H]3O[C@@H](n4cnc5c(N)ncnc54)C[C@@H]3OP(=O)(O)OC[C@H](Cn3cnc4cc5c(N)nc(N)nc5nc43)OP(=O)(O)OC[C@H]3O[C@@H](n4ccc(N)nc4=O)C[C@@H]3OP(=O)(O)OC[C@H]3O[C@@H](n4cnc5c(=O)[nH]c(N)nc54)C[C@@H]3OP(=O)(O)CC[C@H]3O[C@@H](n4cc(C)c(=O)[nH]c4=O)C[C@@H]3OP(=O)(O)OC[C@H]3O[C@@H](n4cnc5c(N)ncnc54)C[C@@H]3OP(=O)(O)OC[C@H]3O[C@@H](n4cc(C)c(=O)[nH]c4=O)C[C@@H]3OP(=O)(O)OC[C@H]3O[C@@H](n4ccc(N)nc4=O)C[C@@H]3OP(=O)(O)OC[C@H]3O[C@@H](n4cc(C)c(=O)[nH]c4=O)C[C@@H]3OP(=O)(O)OC[C@H]3O[C@@H](n4ccc(N)nc4=O)C[C@@H]3OP(=O)(O)OC[C@H]3O[C@@H](n4cc(C)c(=O)[nH]c4=O)C[C@@H]3O)[C@@H](COP(=O)(O)O[C@H]3C[C@H](n4cnc5c(=O)[nH]c(N)nc54)O[C@@H]3COP(=O)(O)O[C@H]3C[C@H](n4cnc5c(=O)[nH]c(N)nc54)O[C@@H]3COP(=O)(O)O[C@H]3C[C@H](n4cnc5c(N)ncnc54)O[C@@H]3COP(=O)(O)O[C@H]3C[C@H](n4cnc5c(N)ncnc54)O[C@@H]3COP(=O)(O)O[C@H]3C[C@H](n4cnc5c(=O)[nH]c(N)nc54)O[C@@H]3CO)O2)c(=O)nc1N	-6	–	-6.5	–	Active	inactive	Active	Active	–	-5.4	inactive	–	–	–
